From ChEMBL document CHEMBL1132955 (J Med Chem, 2000)

Experiments:
Human alphaherpesvirus 3 [1] = test: Evaluated for the anti-VZV activity, the concentration required to reduce VZV YS plaque formation after 5 days in HEL cell cultures compared to untreated controls.; assay type: functional, organism-based; details: Human alphaherpesvirus 3, ys, 120 h
In short: (§1)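 Confluent HEL fibroblasts infected with VZV at 20 PFU/well. Residual virus removed after 1-2 h adsorption. Cells then kept in MEM with 2% inactivated FCS, 1% L-glutamine and 0.3% sodium bicarbonate plus serial compound dilutions. […] OKA and YS strains are TK-competent; 07 and YS-R are TK-deficient.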

Human alphaherpesvirus 3 [2] = test: Evaluated for the anti-VZV, the concentration required to reduce VZV TK -07 ( thymidine kinase-deficient strain ) plaque formation after 5 days in HEL cell cultures compared to untreated controls.; assay type: functional, organism-based; details: Human alphaherpesvirus 3, tk-07, HEL, 120 h; in short: as §1
Human alphaherpesvirus 3 [3] = test: Evaluated for the anti-VZV, the concentration required to reduce VZVTK-YS-R ( thymidine kinase-deficient strain ) plaque formation after 5 days in HEL cell cultures compared to untreated controls.; assay type: functional, organism-based; details: Human alphaherpesvirus 3, ys-r, 120 h; in short: as §1
Human alphaherpesvirus 3 [4] = test: Evaluated for the anti-VZV activity, the concentration required to reduce VZV OKA plaque formation after 5 days in HEL cell cultures compared to untreated controls.; assay type: functional, organism-based; details: Human alphaherpesvirus 3, oka, 120 h; in short: as §1
Human alphaherpesvirus 3 [5] = test: (§2) cytostatic concentration required to reduce the HEL cell number by 50%. after 5 days in the absence of virus; assay type: functional; details: Human alphaherpesvirus 3, HEL, 120 h
In short: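 HEL cells in 96-well plates treated with graded compound concentrations without virus for 5 days. Cells then trypsinized and counted with a Coulter counter.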

Human alphaherpesvirus 3 [6] = test: (§3) Minimal cytotoxic concentration, the concentration required to cause a microscopically visible alteration of normal cell morphology.; assay type: functional
In short: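 Uninfected HEL cell cultures exposed to graded compound concentrations. Morphology inspected by microscope. MCC is the lowest concentration producing a visible change in normal cell morphology.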

Human alphaherpesvirus 3 [7] = test: Evaluated for the anti-VZV, the concentration of compounds in uM required to reduce VZVTK-YS-R ( thymidine kinase-deficient strain ) plaque formation after 5 days in HEL cell cultures compared to untreated controls.; assay type: functional, organism-based; details: Human alphaherpesvirus 3, tkys-r, 120 h
Human alphaherpesvirus 3 [8] = test: Evaluated for the anti-VZV, the concentration of compounds in uM required to reduce VZVTK-07 ( thymidine kinase-deficient strain ) plaque formation after 5 days in HEL cell cultures compared to untreated controls.; assay type: functional, organism-based; details: Human alphaherpesvirus 3, tk-07, HEL, 120 h
Human alphaherpesvirus 3 [9] = test: Evaluated for the anti-VZV activity, the concentration of compounds in uM required to reduce VZV […] plaque formation after 5 days in HEL cell cultures compared to untreated controls.; assay type: functional, organism-based; details: Human alphaherpesvirus 3, ys, 120 h
Human alphaherpesvirus 3 [10] = test: Evaluated for the anti-VZV activity, the concentration of compounds in uM required to reduce VZV OKA Plaque formation after 5 days in HEL cell cultures compared to untreated controls.; assay type: functional, organism-based; details: Human alphaherpesvirus 3, oka, 120 h
In short: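 Confluent HEL fibroblasts infected with VZV at 20 PFU/well. Residual virus removed after 1-2 h adsorption. Cells then kept in MEM with 2% inactivated FCS, 1% L-glutamine and 0.3% sodium bicarbonate plus serial compound dilutions. OKA and YS strains are TK-competent; 07 and YS-R are TK-deficient.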

Human alphaherpesvirus 3 [11] = test: Evaluated for the anti-VZV activity, the concentration of compounds in uM required to reduce VZV OKA plaque formation after 5 days in HEL cell cultures compared to untreated controls.; assay type: functional, organism-based; details: Human alphaherpesvirus 3, oka, 120 h; in short: as §1
Human alphaherpesvirus 3 [12] = test: Evaluated for the anti-VZV, the concentration of compounds in uM required to reduce VZV TK-YS-R ( thymidine kinase-deficient strain ) plaque formation after 5 days in HEL cell cultures compared to untreated controls.; assay type: functional, organism-based; details: Human alphaherpesvirus 3, ys-r, 120 h; in short: as §1
Human alphaherpesvirus 3 [13] = test: Evaluated for the anti-VZV activity, which is the concentration of compounds in uM required to reduce VZV YS plaque formation after 5 days in HEL cell cultures compared to untreated controls.; assay type: functional, organism-based; details: Human alphaherpesvirus 3, ys, 120 h; in short: as §1
Human alphaherpesvirus 3 [14] = test: Evaluated for the anti-VZV activity, the concentration of compounds in uM required to reduce VZV TK-07 (thymidine kinase-deficient strain ) plaque formation after 5 days in HEL cell cultures compared to untreated controls.; details: Human alphaherpesvirus 3, tk-07, HEL, 120 h
Human alphaherpesvirus 3 [15] = test: as §2; assay type: functional; details: Human alphaherpesvirus 3, t, 120 h
In short: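 HEL fibroblasts, grown in MEM with 10% inactivated FCS, 1% L-glutamine and 0.3% sodium bicarbonate, were treated in 96-well cultures with varying compound concentrations for 5 days without virus. Cells were then trypsinized and counted with a Coulter counter. The value is the concentration giving 50% reduction in cell number.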

Human alphaherpesvirus 3 [16] = test: as §3; assay type: functional; details: Human alphaherpesvirus 3, t

Row | EC50 (Human alphaherpesvirus 3 [7]) [nM] | EC50 (Human alphaherpesvirus 3 [8]) [nM] | EC50 (Human alphaherpesvirus 3 [9]) [nM] | EC50 (Human alphaherpesvirus 3 [10]) [nM] | Structure (SMILES) | CC50 (Human alphaherpesvirus 3 [5]) [nM] | MCC (Human alphaherpesvirus 3 [6]) [µM] | further results
1 | > 200000 | > 200000 | 20 | 20 | CCCCCCCCCc1cc2cn([C@H]3C[C@H](O)[C@@H](CO)O3)c(=O)nc2o1 | > 200000 | > 200 | 
2 | > 50000 | > 50000 | 24 |  | CCCCCCCCc1cc2cn([C@H]3C[C@H](O)[C@@H](CO)O3)c(=O)nc2o1 | > 50000 | > 50 | EC50 (Human alphaherpesvirus 3 [11]): 8 nM
3 | > 50000 | > 50000 | 8 | 15 | CCCCCCCCCCc1cc2cn([C@H]3C[C@H](O)[C@@H](CO)O3)c(=O)nc2o1 | > 50000 | > 50 | 
4 | > 20000 | > 20000 | 27 | 40 | CCCCCCCCc1ccc(-c2cc3cn([C@H]4C[C@H](O)[C@@H](CO)O4)c(=O)nc3o2)cc1 | > 200000 | > 20 | 

Continued, compound first:

Row | Structure (SMILES) | EC50 (Human alphaherpesvirus 3 [7]) [nM] | EC50 (Human alphaherpesvirus 3 [8]) [nM] | EC50 (Human alphaherpesvirus 3 [9]) [nM] | EC50 (Human alphaherpesvirus 3 [10]) [nM] | CC50 (Human alphaherpesvirus 3 [5]) [nM] | MCC (Human alphaherpesvirus 3 [6]) [µM] | further results
5 | O=c1nc2oc(-c3ccccc3)cc2cn1[C@H]1C[C@H](O)[C@@H](CO)O1 |  |  |  |  | > 200000 | > 200 | EC50 (Human alphaherpesvirus 3 [1]): 160 nM; EC50 (Human alphaherpesvirus 3 [2]): > 200000 nM; EC50 (Human alphaherpesvirus 3 [3]): 162000 nM; EC50 (Human alphaherpesvirus 3 [4]): 280 nM
6 | O=c1nc2oc(-c3ccc(Br)cc3)cc2cn1[C@H]1C[C@H](O)[C@@H](CO)O1 | > 50000 | > 50000 | 500 | 500 |  | 50 | 
7 | Nc1nc2c(ncn2COCCO)c(=O)[nH]1 [ACYCLOVIR] |  |  |  |  | > 200000 | > 200 | 
8 | Cc1ccc(-c2cc3cn([C@H]4C[C@H](O)[C@@H](CO)O4)c(=O)nc3o2)cc1 |  |  |  |  | > 200000 | > 200 | EC50 (Human alphaherpesvirus 3 [12]): > 200000 nM; EC50 (Human alphaherpesvirus 3 [13]): 60 nM; EC50 (Human alphaherpesvirus 3 [11]): 60 nM; EC50 (Human alphaherpesvirus 3 [14]): 103000 nM
9 | O=c1nc2oc(-c3ccc(Cl)cc3)cc2cn1[C@H]1C[C@H](O)[C@@H](CO)O1 | > 50000 | > 50000 | 100 | 100 |  | 200 | 
10 | O=c1[nH]c(=O)n([C@H]2C[C@H](O)[C@@H](CO)O2)cc1/C=C/Br [BRIVUDINE] | > 150000 | > 150000 | 3 | 3 |  |  | CC50 (Human alphaherpesvirus 3 [15]): > 400000 nM; MCC (Human alphaherpesvirus 3 [16]): > 400 µM
